Measured values taken from ChEMBL document CHEMBL1131373, “Novel nonpeptide CCK-B antagonists: design and development of quinazolinone derivatives as potent, selective, and orally active CCK-B antagonists” (J Med Chem, 1998).

Legend:
[1] = molecular target: T1, Cholecystokinin receptor type A (Rattus norvegicus) (UniProt P30551); assay: Binding affinity towards Cholecystokinin type A receptor (CCK-A) receptor from rat pancreas using [125I]bolton Hunter CCK-8 as radioligand at a concentration of 10 um
T1 sequence (whole entry): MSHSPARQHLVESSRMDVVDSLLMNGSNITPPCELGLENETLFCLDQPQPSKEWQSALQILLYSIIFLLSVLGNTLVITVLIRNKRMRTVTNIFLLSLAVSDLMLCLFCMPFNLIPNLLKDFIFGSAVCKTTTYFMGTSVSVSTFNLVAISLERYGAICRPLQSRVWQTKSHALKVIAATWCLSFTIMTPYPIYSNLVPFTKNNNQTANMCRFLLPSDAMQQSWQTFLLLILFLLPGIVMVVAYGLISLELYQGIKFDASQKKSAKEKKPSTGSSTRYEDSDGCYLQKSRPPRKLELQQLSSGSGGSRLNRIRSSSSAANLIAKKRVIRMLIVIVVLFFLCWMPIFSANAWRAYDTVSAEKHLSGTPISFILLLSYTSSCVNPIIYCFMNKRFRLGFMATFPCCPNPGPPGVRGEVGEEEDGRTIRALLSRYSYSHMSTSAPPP
Outline: (§1)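 IC50 = concentration giving half-maximal inhibition of specific [125I]Bolton Hunter CCK-8 binding, with CCK-B sites from mouse cerebral cortex and CCK-A sites from rat pancreas. Weaker compounds given as % inhibition at 10 μM. Values are geometric means of at least three separate experiments; statistical errors 15% of the mean.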

[2] = molecular target: T2, Gastrin/cholecystokinin type B receptor (Mus musculus) (UniProt P56481); assay: Binding affinity towards Cholecystokinin type B receptor (CCK-B) receptor in mouse cerebral cortex using [125I]bolton Hunter CCK-8 as radioligand at a concentration of 10 um; assay type: tissue-based; outline: as §1
T2 sequence (whole entry): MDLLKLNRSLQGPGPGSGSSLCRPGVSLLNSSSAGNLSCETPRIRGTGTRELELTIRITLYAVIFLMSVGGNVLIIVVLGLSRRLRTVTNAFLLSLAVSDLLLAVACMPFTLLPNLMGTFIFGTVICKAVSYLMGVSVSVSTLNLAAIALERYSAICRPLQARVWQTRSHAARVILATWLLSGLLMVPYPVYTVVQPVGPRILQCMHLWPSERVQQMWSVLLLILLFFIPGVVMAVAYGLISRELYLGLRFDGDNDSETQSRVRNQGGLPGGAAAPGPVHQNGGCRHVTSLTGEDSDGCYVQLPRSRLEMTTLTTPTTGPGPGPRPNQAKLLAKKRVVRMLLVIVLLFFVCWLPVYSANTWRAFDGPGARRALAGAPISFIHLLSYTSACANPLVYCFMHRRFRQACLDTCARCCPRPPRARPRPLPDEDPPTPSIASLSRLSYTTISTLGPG

[3] = molecular target: T3, Gastrin/cholecystokinin type B receptor (Mus musculus, UniProt P56481); assay: Binding affinity towards Cholecystokinin type B receptor (CCK-B) receptor in mouse cerebral cortex using [125I]bolton Hunter CCK-8 as radioligand; assay type: tissue-based
T3 sequence (P56481 whole entry): T2 sequence (whole entry)

[4] = molecular target: T4, Cholecystokinin receptor type A (Rattus norvegicus, UniProt P30551); assay: Binding affinity towards Cholecystokinin type A receptor (CCK-A) receptor from rat pancreas using [125I]bolton Hunter CCK-8 as radioligand; outline: as §1
T4 sequence (P30551 whole entry): T1 sequence (whole entry)

[5] = The compound was tested for systemic plasma clearance(CL) in rats and is expressed in mL/min/kg.; assay type: ADME, organism-based; conditions: rat
Outline: (§2)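 Fasted male Wistar rats, three per group, given a single oral nominal dose of 10 mg/kg or a single iv nominal dose of 5 mg/kg. Vehicle was either 25:40:35 ethanol/PEG400/5% dextrose water or 10:40:50 dimethylacetamide/PEG400/5% dextrose water. Heparinized plasma taken from a jugular vein cannula at serial times out to 24 h and assayed by validated HPLC-fluorescence. Noncompartmental analysis; %F = dose-normalized po AUC/iv AUC.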

[6] = The compound tested for maximum observed plasma concentration in rats and is expressed in microgram/mL.; assay type: ADME, organism-based; conditions: rat; outline: as §2
[7] = The compound was tested for percent absolute oral bioavailability (%F) in rats and value in parenthesis indicate percent relative standard deviation (% RSD).; assay type: ADME, organism-based; conditions: rat, in vivo, read-out: F (%RSD); outline: as §2
[8] = The compound was tested for the time to reach maximum observed plasma concentration in rats and is expressed in mins.; assay type: ADME, organism-based; conditions: rat; outline: as §2
[9] = The compound was tested for percent absolute oral bioavailability (%F) in rats; assay type: ADME, organism-based; conditions: rat, in vivo; outline: as §2

Row | Compound | IC50 [3] | IC50 [4] | also measured
1 | CCOC(=O)c1cccc(NC(=O)NNc2nc3ccccc3c(=O)n2-c2cccc3ccccc23)c1 | – | – | inhibition [1]: 5%; inhibition [2]: 35%
2 | CC(C)Oc1cccc(-n2c(CCc3c[nH]c4cc(Br)ccc34)nc3ccccc3c2=O)c1 | 0.0093 µM | – | –
3 | COc1cccc(N(CC(=O)N(C)c2ccccc2)C(=O)CNC(=O)Nc2cccc(C)c2)c1 | 0.008 µM | 0.14 µM | –
4 | COc1ccc(-n2c(NNC(=O)Nc3cccc(C)c3)nc3ccccc3c2=O)cc1OC | 2.11 µM | – | inhibition [1]: 34%
5 | O=C(NNc1nc2ccccc2c(=O)n1-c1ccccc1)Nc1ccccc1 | 1.24 µM | 7.33 µM | –
6 | N#Cc1cccc(NC(=O)NNc2nc3ccccc3c(=O)n2-c2ccccc2)c1 | 0.262 µM | – | inhibition [1]: 37%
7 | Cc1cccc(NC(=O)NNc2nc3ccccc3c(=O)n2-c2ccc(Cl)c(Cl)c2)c1 | 0.097 µM | – | inhibition [1]: 10%
8 | CN(C)c1cccc(-n2c(NNC(=O)Nc3cccc(C#N)c3)nc3ccccc3c2=O)c1 | 0.014 µM | 7.1 µM | clearance [5]: 29.5 mL/min/kg; Cmax [6]: 910 ng/mL; bioavailability [7]: 22%; Tmax [8]: 25 min
9 | CCOc1cccc(-n2c(NNC(=O)Nc3cccc(C#N)c3)nc3ccccc3c2=O)c1 | 0.0058 µM | 4.45 µM | –
10 | CN(C)c1cccc(-n2c(CCc3c[nH]c4cc(Br)ccc34)nc3ccccc3c2=O)c1 | 0.016 µM | – | –
11 | COc1cccc(N(CC(=O)N(C)c2ccccc2)C(=O)CNC(=O)Nc2cccc(C(=O)O)c2)c1 | 0.023 µM | 0.925 µM | –
12 | Cc1cccc(NC(=O)NNc2nc3ccccc3c(=O)n2-c2cccc(F)c2)c1 | 0.915 µM | – | inhibition [1]: 26%
13 | Cc1cccc(NC(=O)NNc2nc3ccccc3c(=O)n2-c2ccc(Cl)cc2)c1 | 1.17 µM | – | inhibition [1]: 10%
14 | Cc1cccc(NC(=O)NNc2nc3ccccc3c(=O)n2-c2cccc(Cl)c2Cl)c1 | 0.073 µM | 3.01 µM | –
15 | CCOC(=O)c1cccc(NC(=O)NNc2nc3ccccc3c(=O)n2-c2ccc(Cl)c(Cl)c2)c1 | 0.0024 µM | – | inhibition [1]: 16%
16 | Cc1cccc(NC(=O)NNc2nc3ccccc3c(=O)n2-c2cccc3ccccc23)c1 | 3.56 µM | – | inhibition [1]: 7%
17 | CCOC(=O)c1cccc(NC(=O)NNc2nc3ccccc3c(=O)n2-c2cccc(Cl)c2Cl)c1 | 0.05 µM | 1.66 µM | –
18 | CC(C)Oc1cccc(-n2c(NNC(=O)NC3CCCCC3)nc3ccccc3c2=O)c1 | 0.108 µM | 17.3 µM | –
19 | COC(=O)c1cccc(NC(=O)N[C@@H]2N=C(c3ccccc3)c3ccccc3N(C)C2=O)c1 | 0.008 µM | – | –
20 | Cc1cccc(NC(=O)NNc2nc3ccccc3c(=O)n2-c2cccc(N(C)C)c2)c1 | 0.063 µM | 4.9 µM | –
21 | Cc1cccc(NC(=O)NNc2nc3ccccc3c(=O)n2-c2cccc(N)c2)c1 | 0.219 µM | 0.107 µM | –
22 | Cc1cccc(NC(=O)NNc2nc3ccccc3c(=O)n2-c2cccnc2)c1 | 4.28 µM | 12.5 µM | –
23 | Cc1cccc(NC(=O)NNc2nc3ccccc3c(=O)n2-c2cccc(Cl)c2)c1 | 0.225 µM | – | inhibition [1]: 20%

Continued, in another order:

Row | IC50 [3] | IC50 [4] | Compound | also measured
24 | 0.005 µM | 2.65 µM | CCOC(=O)c1cccc(NC(=O)NNc2nc3ccccc3c(=O)n2-c2cccc(N(C)C)c2)c1 | –
25 | 0.001 µM | 2.56 µM | CC(C)Oc1cccc(-n2c(NNC(=O)Nc3cccc([N+](=O)[O-])c3)nc3ccccc3c2=O)c1 | –
26 | 0.0059 µM | 2.42 µM | CC(C)Oc1cccc(-n2c(NNC(=O)Nc3cccc(Cl)c3)nc3ccccc3c2=O)c1 | –
27 | 0.008 µM | 2.24 µM | CC(C)Oc1cccc(-n2c(NNC(=O)Nc3cccc(C(F)(F)F)c3)nc3ccccc3c2=O)c1 | –
28 | 0.026 µM | – | CCOC(=O)c1cccc(NC(=O)NNc2nc3ccccc3c(=O)n2-c2cccc(F)c2)c1 | inhibition [1]: 30%
29 | 0.029 µM | 8.11 µM | CC(C)Oc1cccc(-n2c(NNC(=O)Nc3cccc(C(=O)O)c3)nc3ccccc3c2=O)c1 | –
30 | 7.67 µM | – | CCOC(=O)c1ccccc1NC(=O)NNc1nc2ccccc2c(=O)n1-c1cccc(OC(C)C)c1 | inhibition [1]: 22%
31 | 0.014 µM | – | CCOC(=O)c1cccc(NC(=O)NNc2nc3ccccc3c(=O)n2-c2ccc(Cl)cc2)c1 | inhibition [1]: 15%
32 | 0.2 µM | 5.1 µM | COc1cccc(-n2c(NNC(=O)Nc3cccc(C)c3)nc3ccccc3c2=O)c1 | –
33 | 0.592 µM | – | CCOC(=O)c1cccc(NC(=O)NNc2nc3ccccc3c(=O)n2-c2ccc(OC)cc2)c1 | inhibition [1]: 20%
34 | 0.088 µM | 5.56 µM | CC(C)Oc1cccc(-n2c(NNC(=O)c3ccc(Br)cc3)nc3ccccc3c2=O)c1 | –
35 | 0.319 µM | 11.2 µM | CCOC(=O)c1cccc(NC(=O)NNc2nc3ccccc3c(=O)n2-c2cccnc2)c1 | –
36 | 0.014 µM | 3.43 µM | CC(C)Oc1cccc(-n2c(NNC(=O)Nc3ccc(Br)cc3)nc3ccccc3c2=O)c1 | –
37 | 0.0015 µM | 3.47 µM | CCOC(=O)c1cccc(NC(=O)NNc2nc3ccccc3c(=O)n2-c2cccc(OC(C)C)c2)c1 | –
38 | 0.025 µM | 15.5 µM | COc1ccc(NC(=O)NNc2nc3ccccc3c(=O)n2-c2cccc(OC(C)C)c2)cc1 | –
39 | 0.038 µM | 2.78 µM | CC(C)Oc1cccc(-n2c(NNC(=O)Nc3ccc(C(F)(F)F)cc3)nc3ccccc3c2=O)c1 | –

Row | IC50 [3] | IC50 [4] | Compound | also measured
40 | 0.011 µM | 6.4 µM | Cc1cccc(NC(=O)NNc2nc3ccccc3c(=O)n2-c2cccc(OC(C)C)c2)c1 | –
41 | 0.0019 µM | 2.96 µM | CC(C)Oc1cccc(-n2c(NNC(=O)Nc3cccc(C(=O)OC(C)(C)C)c3)nc3ccccc3c2=O)c1 | bioavailability [9]: < 5%; clearance [5]: 18 mL/min/kg; Cmax [6]: < 250 ng/mL
42 | 1.08 µM | – | Cc1cccc(NC(=O)NNc2nc3ccccc3c(=O)n2-c2ccccc2)c1 | inhibition [1]: 39%
43 | 0.057 µM | 3.16 µM | CCOC(=O)c1ccc(NC(=O)NNc2nc3ccccc3c(=O)n2-c2cccc(OC(C)C)c2)cc1 | –
44 | 0.005 µM | 1.21 µM | CCOC(=O)c1cccc(NC(=O)NNc2nc3ccccc3c(=O)n2-c2cccc(OCC)c2)c1 | –
45 | 0.015 µM | 2.33 µM | CCOC(=O)c1cccc(NC(=O)NNc2nc3ccccc3c(=O)n2-c2cccc(OC)c2)c1 | –
46 | 0.014 µM | 3.59 µM | CC(C)Oc1cccc(-n2c(NNC(=O)Nc3ccc(Cl)cc3)nc3ccccc3c2=O)c1 | –
47 | 0.01 µM | 4.2 µM | COc1ccccc1NC(=O)NNc1nc2ccccc2c(=O)n1-c1cccc(OC(C)C)c1 | –
48 | 0.0012 µM | 5.35 µM | CC(C)Oc1cccc(-n2c(NNC(=O)Nc3cccc(C#N)c3)nc3ccccc3c2=O)c1 | –
49 | 0.152 µM | – | CCOC(=O)c1cccc(NC(=O)NNc2nc3ccccc3c(=O)n2-c2ccccc2)c1 | inhibition [1]: 37%
50 | 0.033 µM | 4.98 µM | CCOC(=O)c1cccc(NC(=O)NNc2nc3ccccc3c(=O)n2-c2cccc(Cl)c2)c1 | –
51 | 0.015 µM | 4.58 µM | CC(C)Oc1cccc(-n2c(NNC(=O)Nc3ccccc3)nc3ccccc3c2=O)c1 | –
52 | 0.022 µM | 7.47 µM | COc1cccc(NC(=O)NNc2nc3ccccc3c(=O)n2-c2cccc(OC(C)C)c2)c1 | –
53 | 0.045 µM | 2.57 µM | CCOc1cccc(-n2c(NNC(=O)Nc3cccc(C)c3)nc3ccccc3c2=O)c1 | –
54 | 0.611 µM | – | CCOC(=O)c1cccc(NC(=O)NNc2nc3ccccc3c(=O)n2-c2ccc(OC)c(OC)c2)c1 | inhibition [1]: 20%
